Measurements taken from ChEMBL document CHEMBL4130635, “2,4-Diaminoquinazolines as Dual Toll-like Receptor (TLR) 7/8 Modulators for the Treatment of Hepatitis B Virus” (J Med Chem, 2018).
Active and inactive are the calls of the source. The rule behind the calls is not given here.

Legend:
[1] = target: T1, TLR7 and TLR8 (Homo sapiens) (UniProt Q9NYK1+Q9NR97); assay: Agonist activity at TLR7/8 in human PBMCs co-cultured with primary human hepatocytes infected with HBV genotype C for 12 days assessed as increase in MCP1 levels up to 5 uM measured after 42 days
Plasma [2] = assay: Proinflammatory activity in C57BL/6J mouse plasma assessed as IL-1beta levels at 30 mg/kg, po by multiplex assay (reference value: 60 pg/ml); format: functional
Cynomolgus monkey [3] = assay: Effect on cytokine profile in cynomolgus monkey plasma assessed as IL-12P70 levels at 30 mg/kg, po after 24 hrs by Luminex assay (reference value: 2.17 pg/ml); format: functional, Macaca fascicularis
In short: (§1)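 Healthy cynomolgus monkeys given single oral doses of 1, 3, 9 and 30 mg/kg, with a 2-week wash-out planned between doses. Systemic cytokine levels in plasma were sampled at 0.5, 1, 2, 4, 9 and 24 h postdose.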

Cynomolgus monkey [4] = assay: Plasma concentration in cynomolgus monkey at 3 mg/kg, po by LC-MS analysis; format: ADME, organism-based, Macaca fascicularis; conditions: in vivo
Liver [5] = assay: Proinflammatory activity in C57BL/6J mouse liver assessed as CXCL-1 levels at 3 mg/kg, po by multiplex assay (reference value: 25 pg/g); format: functional
Cynomolgus monkey [6] = assay: Toxicity in cynomolgus monkey assessed as change in body weight up to 30 mg/kg, po; format: organism-based, Macaca fascicularis; conditions: in vivo
Plasma [7] = assay: Proinflammatory activity in C57BL/6J mouse plasma assessed as CXCL-1 levels at 10 mg/kg, po by multiplex assay (reference value: 230 pg/ml); format: functional
Cynomolgus monkey [8] = assay: Activation of monocytes in cynomolgus monkey plasma assessed as upregulation of MCP1 levels at 30 mg/kg, po after 24 hrs by Luminex assay (reference value: 385 pg/ml); format: functional, Macaca fascicularis
[9] = target: Voltage-gated inwardly rectifying potassium channel KCNH2 (Homo sapiens, UniProt Q12809); assay: Inhibition of radioligand binding to human ERG expressed in HEK293 cell membranes by scintillation counting method
Chain of Voltage-gated inwardly rectifying potassium channel KCNH2 (Q12809 whole entry): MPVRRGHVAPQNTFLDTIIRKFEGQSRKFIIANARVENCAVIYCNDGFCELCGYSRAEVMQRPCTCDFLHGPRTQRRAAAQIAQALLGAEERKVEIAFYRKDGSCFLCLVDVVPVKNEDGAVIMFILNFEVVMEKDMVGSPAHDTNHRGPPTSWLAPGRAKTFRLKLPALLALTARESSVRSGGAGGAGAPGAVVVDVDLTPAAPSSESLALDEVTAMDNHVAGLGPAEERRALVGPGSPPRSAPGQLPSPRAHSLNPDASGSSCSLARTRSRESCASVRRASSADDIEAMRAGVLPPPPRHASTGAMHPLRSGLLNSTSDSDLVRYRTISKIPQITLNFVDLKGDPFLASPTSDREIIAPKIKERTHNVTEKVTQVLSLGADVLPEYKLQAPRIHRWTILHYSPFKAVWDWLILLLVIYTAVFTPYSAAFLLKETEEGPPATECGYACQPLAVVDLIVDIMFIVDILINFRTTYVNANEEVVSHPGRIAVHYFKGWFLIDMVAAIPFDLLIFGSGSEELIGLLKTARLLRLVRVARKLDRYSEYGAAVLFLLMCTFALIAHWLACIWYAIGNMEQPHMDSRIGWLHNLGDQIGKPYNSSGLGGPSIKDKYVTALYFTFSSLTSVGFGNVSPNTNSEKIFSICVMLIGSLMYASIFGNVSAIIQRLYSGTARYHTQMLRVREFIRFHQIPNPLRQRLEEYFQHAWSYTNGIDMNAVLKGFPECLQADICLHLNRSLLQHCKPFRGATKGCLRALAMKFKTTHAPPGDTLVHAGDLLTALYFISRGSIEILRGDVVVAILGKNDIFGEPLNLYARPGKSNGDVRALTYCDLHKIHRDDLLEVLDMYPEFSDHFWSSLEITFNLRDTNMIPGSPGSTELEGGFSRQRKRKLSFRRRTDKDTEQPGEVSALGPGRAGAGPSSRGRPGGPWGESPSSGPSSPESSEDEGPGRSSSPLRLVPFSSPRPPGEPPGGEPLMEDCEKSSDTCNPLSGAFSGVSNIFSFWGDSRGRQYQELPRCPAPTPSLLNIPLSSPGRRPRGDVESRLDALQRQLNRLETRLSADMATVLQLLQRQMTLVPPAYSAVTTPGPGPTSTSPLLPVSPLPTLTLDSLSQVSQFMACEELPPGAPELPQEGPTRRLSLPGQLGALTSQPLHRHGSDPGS

Plasma [10] = assay: Proinflammatory activity in C57BL/6J mouse plasma assessed as IL-6 levels at 1 mg/kg, po by multiplex assay (reference value: 505 pg/ml); format: functional
Liver [11] = assay: Proinflammatory activity in C57BL/6J mouse liver assessed as IL-6 levels at 1 mg/kg, po by multiplex assay (reference value: 10 pg/g); format: functional
Cynomolgus monkey [12] = assay: Induction of ISG response in cynomolgus monkey plasma assessed as upregulation of Isg15 mRNA expression at 9 mg/kg, po after 24 hrs by Fluidigm RT-qPCR analysis (reference value: 1); format: functional, Macaca fascicularis
In short: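 Cynomolgus monkeys, single oral doses of 1, 3, 9 and 30 mg/kg with a planned 2-week wash-out between doses. Systemic ISG (ISG15, Mx1, OAS1) mRNA was measured by Fluidigm RT-qPCR at 1, 2, 4, 8 and 24 h postdose.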

Cynomolgus monkey [13] = assay: Induction of G-CSF in cynomolgus monkey plasma at 30 mg/kg, po after 24 hrs by Luminex assay (reference value: 85 pg/ml); format: functional, Macaca fascicularis; in short: as §1
Plasma [14] = assay: Proinflammatory activity in C57BL/6J mouse plasma assessed as CXCL-1 levels at 3 mg/kg, po by multiplex assay (reference value: 230 pg/ml); format: functional
[15] = Cmax in C57BL/6J mouse liver at 0.3 mg/kg, po by LC-MS analysis; format: ADME, organism-based; parameters: dose 0.3 mg/kg, route oral
In short: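 Healthy C57BL/6 mice, groups of 15, given a single oral dose (0.3, 1, 3, 10 or 30 mg/kg) in 20% HP-β-CD. Blood drawn at 0.5 h. Three mice per group sacrificed at 0.5, 1, 2, 4 or 7 h, and compound in plasma and liver measured by LC−MS. Values rounded to whole numbers.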

Plasma [16] = assay: Anti-inflammatory activity in C57BL/6J mouse plasma assessed as IL-10 levels at 10 mg/kg, po by multiplex assay (reference value: 120 pg/ml); format: functional
In short: (§2)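 Single oral gavage in 20% HP-β-CD to healthy C57BL/6 mice, groups of 15 at 0.3, 1, 3, 10 or 30 mg/kg. Three mice per group sacrificed at 0.5, 1, 2, 4 or 7 h. Plasma and liver cytokines by multiplex, maximum level reported, rounded to nearest multiple of 5.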

Liver [17] = assay: Effect on cytokine profile in C57BL/6J mouse liver assessed as IL-12p70 levels at 1 mg/kg, po by multiplex assay (reference value: 5 pg/g); format: functional, organism-based; in short: as §2
Plasma [18] = assay: Proinflammatory activity in C57BL/6J mouse plasma assessed as TNFalpha levels at 1 mg/kg, po by multiplex assay (reference value: 70 pg/ml); format: functional
Cynomolgus monkey [19] = assay: Proinflammatory activity in cynomolgus monkey plasma assessed as TNFalpha levels at 9 mg/kg, po after 24 hrs by Luminex assay (reference value: 285 pg/ml); format: functional, Macaca fascicularis
Liver [20] = assay: Proinflammatory activity in C57BL/6J mouse liver assessed as TNFalpha levels at 30 mg/kg, po by multiplex assay (reference value: 15 pg/g); format: functional
Plasma [21] = assay: Effect on cytokine profile in C57BL/6J mouse plasma assessed as IL-12p70 levels at 1 mg/kg, po by multiplex assay (reference value: 560 pg/ml); format: functional; in short: as §2
Liver [22] = assay: Upregulation of IP-10 mRNA expression levels in C57BL/6J mouse liver at 3 mg/kg, po by RT-qPCR analysis (reference value: 1); format: functional
[23] = target: T1, TLR7 and TLR8 (Homo sapiens); assay: Agonist activity at TLR7/8 in human PBMCs assessed as reduction in extracellular viral load in human hepatocytes infected with HBV genotype C for 12 days followed by exposure to conditioned supernatant from up to 5 uM compound treated PBMCs measured after 42 days; format: cell-based
Liver [24] = assay: Induction of IFNalpha levels in C57BL/6J mouse liver at 3 mg/kg, po by ELISA (reference value: 30 pg/g); format: functional
[25] = target: T1, TLR7 and TLR8 (Homo sapiens); assay: Agonist activity at TLR7/8 in human PBMCs co-cultured with primary human hepatocytes infected with HBV genotype C for 12 days assessed as increase in IL-6 levels up to 5 uM measured after 42 days
[26] = AUC (0 to last) in C57BL/6J mouse liver at 30 mg/kg, po by LC-MS analysis; format: ADME, organism-based; conditions: in vivo
In short: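 Healthy C57BL/6 mice were dosed once by mouth at 0.3, 1, 3, 10 or 30 mg/kg in 20% HP-β-CD, in groups of 15 per dose. Three mice per group were sacrificed at 0.5, 1, 2, 4 or 7 h, and plasma and liver compound levels were measured by LC–MS. Values were rounded to whole numbers.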

Cynomolgus monkey [27] = assay: Effect on cytokine profile in cynomolgus monkey plasma assessed as IL-15 levels at 3 mg/kg, po after 24 hrs by Luminex assay (reference value: 20 pg/ml); format: functional, Macaca fascicularis; in short: as §1
Plasma [28] = assay: Induction of IFNalpha levels in C57BL/6J mouse plasma at 3 mg/kg, po by ELISA; format: functional
[29] = target: T1, TLR7 and TLR8 (Homo sapiens); assay: Agonist activity at TLR7/8 in human PBMCs co-cultured with primary human hepatocytes infected with HBV genotype C for 12 days assessed as increase in IL-12p70 levels up to 5 uM measured after 42 days

In the case of `CCC[C@@H](CCO)Nc1nc(N)nc2c(F)cccc12`, the Activity [1] is reported as “Active”, the Activity (Plasma [2]) is reported as 70 pg/mL and the Activity (Cynomolgus monkey [3]) is reported as 10.1 pg/mL. The Cp (Cynomolgus monkey [4]) was 14 ng/mL, the Activity (Liver [5]) was 35575 pg/g and the Activity (Cynomolgus monkey [6]) was “Non-Toxic”. For the same molecule, the Activity (Plasma [7]) was over 10000 pg/mL, the Activity (Cynomolgus monkey [8]) was over 10000 pg/mL and the IC50 [9] was over 10 µM. The Activity (Plasma [10]) was 1150 pg/mL, the Activity (Liver [11]) was 905 pg/g and the “fold change (FC)” value (Cynomolgus monkey [12]) was 560. The Activity (Cynomolgus monkey [13]) was 1135 pg/mL, the Activity (Plasma [14]) was over 10000 pg/mL and the Cmax [15] was 32 ng/g. The Activity (Plasma [16]) was 29450 pg/mL, the Activity (Liver [17]) was “Below limit of detection” and the Activity (Plasma [18]) was 335 pg/mL. The Activity (Cynomolgus monkey [19]) was 350 pg/mL, the Activity (Liver [20]) was 13600 pg/g and the Activity (Plasma [21]) was 380 pg/mL. For the same molecule, the “fold change (FC)” value (Liver [22]) was 845, the Activity [23] was “Active” and the Activity (Liver [24]) was 765 pg/g. The Activity [25] was “Active”, the AUClast [26] was 7160 ng·h/g and the Activity (Cynomolgus monkey [27]) was 60 pg/mL. The Activity (Plasma [28]) was 695 pg/mL and the Activity [29] was “Active”.
